# Data from ChEMBL document CHEMBL3994624, “Antimalarial Pyrido[1,2-a]benzimidazoles: Lead Optimization, Parasite Life Cycle Stage Profile, Mechanistic Evaluation, Killing Kinetics, and in Vivo Oral Efficacy in a Mouse Model” (J Med Chem, 2017).
# pIC50: −log10 of the molar value. Calls of active or inactive are those of the source. The rule behind the calls is not given here.
# Assays:
# Huh-7 = experiment: Cytotoxicity against human HuH7 cells at 1 to 10 uM after 48 hrs by Alamarblue assay; format: cell-based; settings: huh-7, 48 h
# Plasmodium falciparum [1] = experiment: Ratio of IC50 for chloroquine-sensitive Plasmodium falciparum NF54 after 24 hrs to IC50 for chloroquine-sensitive Plasmodium falciparum NF54 after 72 hrs; format: functional
# Ferriprotoporphyrin IX [2] = experiment: Inhibition of beta hematin formation in water/NP40/DMSO solution after 5 hrs
# Ferriprotoporphyrin IX [3] = experiment: Inhibition of beta hematin formation in ring stage of chloroquine-sensitive Plasmodium falciparum NF54 assessed as increase in free heme level at 0.5 to 3 times IC50 after 36 hrs by UV-vis spectra analysis
# Summary of the method: (§1)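 Synchronized ring-stage parasites treated with increasing drug concentrations, then cellular fractionation. Free haem and haemozoin quantified as iron (fg/cell) and compared with untreated control; significance by p-values; parasite survival overlaid.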
# Plasmodium berghei [4] = experiment: Antimalarial activity against GFP-fused Plasmodium berghei ANKA liver stage infected in HuH7 cells pretreated for 1 hr followed by parasite infection at 1 uM after 48 hrs by luciferase reporter gene assay; format: functional, cell-based
# Plasmodium falciparum [5] = experiment: Anti-plasmodial activity against chloroquine-sensitive Plasmodium falciparum NF54 by [3H]-hypoxanthine incorporation assay; format: functional
# Summary of the method: (§2)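 P. falciparum asexual blood-stage growth inhibition by [3H]hypoxanthine incorporation; chloroquine and artesunate run as reference drugs in every experiment; IC50 given as mean of ≥2 independent experiments.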
# Ferriprotoporphyrin IX [6] = experiment: Inhibition of beta hematin formation in ring stage of chloroquine-sensitive Plasmodium falciparum NF54 assessed as decrease in haemozoin level at 0.5 to 3 times IC50 after 36 hrs by UV-vis spectra analysis; summary of the method: as §1
# [7] = Selectivity index, ratio of IC50 for CHO cells to IC50 for chloroquine-sensitive Plasmodium falciparum NF54; format: toxicity; settings: hamster, read-out: Ratio IC50
# Summary of the method: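 Selectivity index = IC50 CHO / IC50 PfNF54.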
# [8] = Metabolic stability in Balb/c mouse liver microsomes assessed as compound remaining at 1 uM in presence of NADPH after 30 mins by LC-MS/MS analysis; format: ADME, microsome; settings: read-out: Stability
# Summary of the method: (§3)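 Mouse and human liver microsomes; % compound remaining after 30 min.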
# CHO = experiment: Cytotoxicity against CHO cells after by MTT assay; format: cell-based; settings: Cricetulus griseus
# [9] = Kinetic solubility of the compound in FaSSIF at pH 6.5 after 2 hrs by shake flask method; format: physicochemical; settings: read-out: Kinetic_solubility
# Plasmodium falciparum [10] = experiment: Anti-plasmodial activity against multidrug resistant Plasmodium falciparum K1 by [3H]-hypoxanthine incorporation assay; format: functional; summary of the method: as §2
# Plasmodium berghei [11] = experiment: Antimalarial activity against GFP-fused Plasmodium berghei ANKA liver stage infected in HuH7 cells pretreated for 1 hr followed by parasite infection after 48 hrs by luciferase reporter gene assay; format: functional, cell-based; settings: Huh-7
# Plasmodium berghei [12] = experiment: Antimalarial activity against GFP-fused Plasmodium berghei ANKA infected in mouse assessed as reduction in parasitemia at 3 mg/kg, po administered once daily for 4 days by flow cytometry relative to control; format: functional; set-up: scale not given: the % may be the effect or the level left
# Summary of the method: (§4)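 P. berghei-infected mice, 3 per group. Compound formulated in 90/10 Tween80/ethanol (v/v), diluted 10-fold with water, given orally once daily at 4, 24, 48 and 72 h post-infection. Outcomes: % parasitemia reduction versus untreated control, mean survival days, and cured/infected. Mice with <40% reduction euthanized on day 4.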
# Plasmodium berghei [13] = experiment: Antimalarial activity against GFP-fused Plasmodium berghei ANKA infected in mouse assessed as reduction in parasitemia at 12.5 mg/kg, po administered once daily for 4 days by flow cytometry relative to control; format: functional; set-up: scale not given: the % may be the effect or the level left
# Plasmodium berghei [14] = experiment: Antimalarial activity against GFP-fused Plasmodium berghei ANKA infected in mouse assessed as mouse mean survival days at 50 mg/kg, po administered once daily for 4 days; format: functional
# Summary of the method: (§5)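 P. berghei-infected mice (n=3 per dose) dosed orally once daily on 4 consecutive days at 4, 24, 48 and 72 h after infection; compound in 90/10 Tween80/ethanol (v/v) diluted 10-fold with water. Read-outs were % parasitemia reduction, mean survival time in days and cure; mice with <40% parasitemia reduction euthanized on day 4.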
# Plasmodium berghei [15] = experiment: Antimalarial activity against GFP-fused Plasmodium berghei ANKA infected in mouse assessed as mouse mean survival days at 12.5 mg/kg, po administered once daily for 4 days; format: functional
# Plasmodium berghei [16] = experiment: Antimalarial activity against GFP-fused Plasmodium berghei ANKA infected in mouse assessed as reduction in parasitemia at 25 mg/kg, po administered once daily for 4 days by flow cytometry relative to control; format: functional; set-up: scale not given: the % may be the effect or the level left
# Plasmodium berghei [17] = experiment: Antimalarial activity against GFP-fused Plasmodium berghei ANKA infected in mouse assessed as mouse mean survival days at 6 mg/kg, po administered once daily for 4 days; format: functional
# Plasmodium berghei [18] = experiment: Antimalarial activity against GFP-fused Plasmodium berghei ANKA infected in mouse assessed as reduction in parasitemia at 50 mg/kg, po administered once daily for 4 days by flow cytometry relative to control; format: functional; set-up: scale not given: the % may be the effect or the level left; summary of the method: as §4
# Plasmodium berghei [19] = experiment: Antimalarial activity against GFP-fused Plasmodium berghei ANKA infected in mouse assessed as reduction in parasitemia at 6 mg/kg, po administered once daily for 4 days by flow cytometry relative to control; format: functional; set-up: scale not given: the % may be the effect or the level left
# Plasmodium berghei [20] = experiment: Antimalarial activity against GFP-fused Plasmodium berghei ANKA infected in mouse assessed as mouse mean survival days at 3 mg/kg, po administered once daily for 4 days; format: functional; summary of the method: as §5
# Plasmodium berghei [21] = experiment: Antimalarial activity against GFP-fused Plasmodium berghei ANKA infected in mouse assessed as mouse mean survival days at 25 mg/kg, po administered once daily for 4 days; format: functional
# [22] = Clearance in C57/Bl6 mouse at 2.5 mg/kg, iv by LC-MS method; format: ADME, organism-based; settings: in vivo
# Summary of the method: (§6)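 Mice (n=3) given a single intravenous dose of 2.5 mg/kg in dimethylacetamide:polyethylene glycol:propylene glycol/ethanol (4:1) at 1:3:6; 24 h sampling. Parameters were fitted by nonlinear mixed-effects two-compartment model with first-order elimination.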
# Plasmodium falciparum [23] = experiment: Anti-plasmodial activity against chloroquine-sensitive Plasmodium falciparum NF54 late 4/5 stage gametocytes assessed as reduction in ATP levels after 24 hrs by BacTiter-Glo reagent based bioluminescence assay; format: functional; settings: NF54, 24 h
# Mus musculus [24] = experiment: AUC (0 to infinity) in C57/Bl6 mouse at 10 mg/kg, po administered via gavage by LC-MS method; format: ADME, organism-based; set-up: dose 10 mg/kg, route oral, time infinity; settings: in vivo
# Summary of the method: (§7)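 Mice (n=3) given a single oral dose of 10 mg/kg as a suspension in […] HPMC; plasma sampled over 24 h. Parameters were estimated by nonlinear mixed-effects modelling with a two-compartment disposition model, first-order absorption and elimination.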
# [25] = Cmax in C57/Bl6 mouse at 10 mg/kg, po administered via gavage by LC-MS method; format: ADME, organism-based; set-up: dose 10 mg/kg, route oral; settings: in vivo; summary of the method: as §7
# Plasmodium berghei [26] = experiment: Antimalarial activity against GFP-fused Plasmodium berghei ANKA infected in mouse assessed as protection against parasitemia at 10 mg/kg, po administered once daily for 4 days measured 30 days post infection by light microscopy; format: functional, organism-based; summary of the method: as §4
# Mus musculus [27] = experiment: AUC (0 to infinity) in C57/Bl6 mouse at 2.5 mg/kg, iv by LC-MS method; format: ADME, organism-based; set-up: dose 2.5 mg/kg, time infinity, route intravenous; settings: in vivo; summary of the method: as §6
# [28] = Metabolic stability in human liver microsomes assessed as compound remaining at 1 uM in presence of NADPH after 30 mins by LC-MS/MS analysis; format: ADME, microsome; settings: read-out: Stability; summary of the method: as §3
# Plasmodium berghei [29] = experiment: Antimalarial activity against GFP-fused Plasmodium berghei ANKA infected in mouse assessed as protection against parasitemia at 50 mg/kg, po administered once daily for 4 days measured 30 days post infection by light microscopy; format: functional, organism-based; summary of the method: as §4
# [30] = Volume of distribution in C57/Bl6 mouse at 2.5 mg/kg, iv by LC-MS method; format: ADME, organism-based; settings: in vivo; summary of the method: as §6
# [31] = Tmax in C57/Bl6 mouse at 10 mg/kg, po administered via gavage by LC-MS method; format: ADME, organism-based; settings: in vivo; summary of the method: as §7
# Plasmodium berghei [32] = experiment: Antimalarial activity against GFP-fused Plasmodium berghei ANKA infected in mouse assessed as mouse mean survival days at 30 mg/kg, po administered once daily for 4 days; format: functional; summary of the method: as §5
# Plasmodium berghei [33] = experiment: Antimalarial activity against GFP-fused Plasmodium berghei ANKA infected in mouse assessed as mouse mean survival days at 10 mg/kg, po administered once daily for 4 days; format: functional; summary of the method: as §5
# Plasmodium berghei [34] = experiment: Antimalarial activity against GFP-fused Plasmodium berghei ANKA infected in mouse assessed as protection against parasitemia at 3 mg/kg, po administered once daily for 4 days measured 30 days post infection by light microscopy; format: functional, organism-based; summary of the method: as §4
# Plasmodium falciparum [35] = experiment: Ratio of IC50 for chloroquine-sensitive Plasmodium falciparum NF54 early 2/3 stage gametocytes to IC50 for chloroquine-sensitive Plasmodium falciparum NF54 late 4/5 stage gametocytes; format: functional
# Summary of the method: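 Early (stage II/III) and late (stage IV/V) gametocytes tested in parallel luciferase reporter assays; stage preference = EG IC50/LG IC50.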
# [36] = Oral bioavailability in C57/Bl6 mouse at 10 mg/kg administered via gavage by LC-MS method; format: ADME, organism-based; settings: in vivo; summary of the method: as §7
# Plasmodium berghei [37] = experiment: Antimalarial activity against GFP-fused Plasmodium berghei ANKA infected in mouse assessed as protection against parasitemia at 30 mg/kg, po administered once daily for 4 days measured 30 days post infection by light microscopy; format: functional, organism-based; summary of the method: as §4
# Plasmodium berghei [38] = experiment: Antimalarial activity against GFP-fused Plasmodium berghei ANKA infected in mouse assessed as reduction in parasitemia at 10 mg/kg, po administered once daily for 4 days by flow cytometry relative to control; format: functional; set-up: scale not given: the % may be the effect or the level left; summary of the method: as §4
# Plasmodium berghei [39] = experiment: Antimalarial activity against GFP-fused Plasmodium berghei ANKA infected in mouse assessed as reduction in parasitemia at 30 mg/kg, po administered once daily for 4 days by flow cytometry relative to control; format: functional; set-up: scale not given: the % may be the effect or the level left; summary of the method: as §4
# [40] = Half life in C57/Bl6 mouse at 2.5 mg/kg, iv by LC-MS method; format: ADME, organism-based; settings: in vivo; summary of the method: as §6
# [41] = Half life in C57/Bl6 mouse at 10 mg/kg, po administered via gavage by LC-MS method; format: ADME, organism-based; settings: in vivo; summary of the method: as §7
compound,measurement,setting,value
N#Cc1c(-c2ccc(C(F)(F)F)cc2)c(F)c(NCCN2CCC(O)C2)n2c1nc1ccccc12 (stereo not given),Activity,Huh-7,Non-Toxic
same,Ratio IC50,Plasmodium falciparum [1],22
same,pIC50,Ferriprotoporphyrin IX [2],3.92
same,inhibition,Ferriprotoporphyrin IX [3],inactive
same,Activity,Plasmodium berghei [4],Active
same,pIC50,Plasmodium falciparum [5],6.72
same,inhibition,Ferriprotoporphyrin IX [6],inactive
same,selectivity ratio,[7],1080
same,"remaining at 0.5 h, 1 µM",[8],37%
same,pIC50,CHO,3.69
same,solubility kinetic at 2 h,[9],80 µM
same,pIC50,Plasmodium falciparum [10],6.77
same,pIC50,Plasmodium berghei [11],5.85
CCNCCNc1cc(-c2ccc(C(F)(F)F)cc2)c(C#N)c2nc3ccccc3n12.Cl,Activity,Plasmodium berghei [12],<40%
same,Activity,Plasmodium berghei [13],81%
same,MSD,Plasmodium berghei [14],14 days
same,MSD,Plasmodium berghei [15],14 days
same,Activity,Plasmodium berghei [16],96%
same,MSD,Plasmodium berghei [17],7 days
same,Activity,Plasmodium berghei [18],96%
same,Activity,Plasmodium berghei [19],38%
same,MSD,Plasmodium berghei [20],4 days
same,MSD,Plasmodium berghei [21],14 days
CCNCCNc1cc(-c2ccc(C(F)(F)F)cc2)c(C#N)c2nc3cc(Cl)c(Cl)cc3n12,Activity,Plasmodium berghei [12],99.5%
same,clearance,[22],21 mL/min/kg
same,Activity,Huh-7,Non-Toxic
same,Ratio IC50,Plasmodium falciparum [1],1.5 - 2
same,pIC50,Plasmodium falciparum [23],6.14
same,AUC,Mus musculus [24],158 µM·min
same,Cmax,[25],70 nM
same,MSD,Plasmodium berghei [14],30 days
same,Activity,Plasmodium berghei [26],inactive
same,AUC,Mus musculus [27],256 µM·min
same,"remaining at 0.5 h, 1 µM",[28],95%
same,pIC50,Plasmodium falciparum [5],7.70
same,Activity,Plasmodium berghei [29],Active
same,Vd,[30],26 L/kg
same,Tmax,[31],10 h
same,MSD,Plasmodium berghei [32],30 days
same,MSD,Plasmodium berghei [33],18 days
same,Activity,Plasmodium berghei [34],inactive
same,Ratio IC50,Plasmodium falciparum [35],1.2
same,selectivity ratio,[7],188
same,bioavailability,[36],< 15%
same,Activity,Plasmodium berghei [18],98%
same,Activity,Plasmodium berghei [37],Active
same,Activity,Plasmodium berghei [38],99.6%
same,MSD,Plasmodium berghei [20],17 days
same,"remaining at 0.5 h, 1 µM",[8],81%
same,Activity,Plasmodium berghei [39],99.7%
same,pIC50,CHO,5.47
same,solubility kinetic at 2 h,[9],10 µM
same,half-life,[40],900 min
same,half-life,[41],900 min
same,pIC50,Plasmodium falciparum [10],7.70
